zVAD death inh – blocks zVAD induced death of L929 cells; viability rescue, % at 10 µM; 220,000 compounds, 0.38% hits; AID 1377; L929 zVAD necroptosis rescue, ATP luminescence, 24 h; with zVAD 60 µM;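 active means activation, scaled between plate controls, above about 75%, limit read from the data; inactive means activation under that limit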
RanGTP-Impb inh – disruptors of Ran-importin-beta complex formation – biochemical, FRET, CFP-Ran, YFP-importin-beta, homogeneous, primary screen; AID 2216; inhibition, % (concentration not given with the values); cell-free CFP-Ran/YFP-importin-beta FRET ratio; 300,000 compounds, 1.1% hits;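 active means more than half of the replicate wells show a fall in the fluorescence ratio signal beyond about 16%, limit read from the data, passing the limit was not always enough; inconclusive means exactly half of the replicate wells pass the set limit; inactive means fewer than half of replicates pass the limit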
Runt-CBFb FRET – blocks binding of human RUNX1 Runt domain to CBFb. 220,000 compounds, 0.46% hits. inhibition, % at 20 µM. Cerulean-Runt/Venus-CBFb FRET ratio 530/480, 1 h. Q01196+Q13951;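 active means inhibition over about 50% at 20 µM in the single-dose screen, limit read from the data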
Target sequence (Q01196 whole entry, looked up, the tested form may be a part): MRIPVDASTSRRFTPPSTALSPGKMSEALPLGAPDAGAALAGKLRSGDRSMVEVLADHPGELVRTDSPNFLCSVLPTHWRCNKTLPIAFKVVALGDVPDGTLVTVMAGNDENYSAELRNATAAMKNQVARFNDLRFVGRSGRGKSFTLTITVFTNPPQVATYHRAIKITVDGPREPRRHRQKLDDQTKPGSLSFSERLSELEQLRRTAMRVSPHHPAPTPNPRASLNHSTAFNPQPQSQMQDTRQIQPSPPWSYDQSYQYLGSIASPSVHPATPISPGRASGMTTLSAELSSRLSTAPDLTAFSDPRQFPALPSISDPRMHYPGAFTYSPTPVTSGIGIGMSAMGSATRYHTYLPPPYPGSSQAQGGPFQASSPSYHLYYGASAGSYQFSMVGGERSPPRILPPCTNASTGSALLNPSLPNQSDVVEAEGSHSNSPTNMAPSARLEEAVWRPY
Target sequence (Q13951 whole entry, looked up, the tested form may be a part): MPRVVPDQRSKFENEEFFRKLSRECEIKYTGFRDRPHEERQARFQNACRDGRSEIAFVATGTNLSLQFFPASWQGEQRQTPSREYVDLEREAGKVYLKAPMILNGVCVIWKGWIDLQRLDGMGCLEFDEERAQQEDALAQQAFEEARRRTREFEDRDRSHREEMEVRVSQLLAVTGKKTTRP
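test system = Cerulean-tagged RUNX1 Runt domain (FRET donor) fusion protein | reagent = Venus-CBFb binding partner, 100 nM | incubation = protein complex preformed 1 h, compound exposure 1 h, room temperature, dark | detection = FRET fluorescence | read-out basis = loss of energy transfer signal | controls = 5 µM unlabeled CBFb as full-inhibition high control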
Runt-SMMHC FRET – blocks binding of human RUNX1 Runt domain to CBFb-SMMHC. Cerulean-Runt/Venus-CBFb-SMMHC FRET ratio 530/480, 1 h. AID 1434. 220,000 compounds, 0.74% hits. inhibition, % at 20 µM;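 active means mean inhibition across duplicate retests at 20 µM reaching about 50%, limit read from the data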;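 further: inhibitors lower the FRET ratio by blocking Runt binding to CBFb-SMMHC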
TNF necrop inh – inhibitors of TNF-alpha induced necroptosis in Jurkat FADD-/- cells | AID 463075 | 220,000 compounds, 0.068% hits | Jurkat FADD-/- TNF necroptosis rescue, ATP luminescence, 24 h; 0 = TNF only, 100 = no-TNF cells | activation (protection from cell death), % at 10 µM;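 active means activation, meaning protection from cell death, of at least 50% relative to plate controls; inactive means activation below 50%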;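 further: necroptosis triggered by 40 ng/mL TNF-alpha added together with compound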
Hck-Nef inh – inhibitors of human Hck kinase activated by Nef; Recombinant Hck-YEEI plus Nef, Z-Lyte FRET kinase assay; inhibition, % at 20 µM; 220,000 compounds, 0.68% hits; AID 463187;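 active means Hck-Nef kinase inhibition above about 50%, limit read from the data; inactive means inhibition below that limit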
Numbers stand for hits; i = inactive; ? = inconclusive; nt = no result shown. This is a sample that favours compounds with a hit; in the whole collection about 2.1% have one here.

SMILES	zVAD death inh	RanGTP-Impb inh	Runt-CBFb FRET	Runt-SMMHC FRET	TNF necrop inh	Hck-Nef inh
O=C(Oc1ccc(-c2cnc3ccccc3n2)cc1)c1ccco1	79	i	i	i	i	i
CCN(CC)C1=CC2=CC(=C(C#N)C#N)CCC2CC1 (stereo unspecified)	nt	nt	i	83	i	i
Cc1cc(C)cc(NC(=O)CN2CCC(NC(=O)c3ccccc3F)CC2)c1	nt	i	nt	nt	nt	nt
CCCCC(=O)Nc1nn(CC)c2nc3c(C)cccc3cc12	nt	37	nt	nt	nt	nt
COc1ccccc1NC(=O)CCN1C(=O)c2ccccc2C1=O	nt	i	nt	nt	nt	nt
COc1ccc(OC)c(C2C(C#N)=C(N)Oc3cc(N)ccc32)c1 (stereo unspecified)	i	47	i	i	i	i
S=C(Nc1ccc2nc(-c3ccccn3)c(-c3ccccn3)nc2c1)N1CCOCC1	i	i	i	i	i	i
Cc1ccc(-n2c([S-])c(C(=O)Nc3ccc(OC(F)F)cc3)[n+]3ccc(C(=O)NCCO)cc23)cc1C	i	i	i	i	i	i
COc1cc(N2N=C(c3ccccc3)CC2c2ccccc2)c(C=O)cc1C=O (stereo unspecified)	nt	30.9	nt	nt	nt	nt
Cc1cccc(Nc2nnc(SC/C(O)=C(\C#N)c3nc4ccccc4[nH]3)s2)c1C	i	26	i	i	i	i
CC(=O)N1CCc2cc(S(=O)(=O)NC(Cc3ccccc3)C(=O)O)ccc21 (stereo unspecified)	nt	i	nt	nt	nt	nt
CCOC(=O)/C(C#N)=C1\Nc2ccccc2N=C1N(CC(C)C)CC(C)C	i	30.2	i	i	i	i
c1nc2n(n1)C1=C(CCCC1)C1(CCCCC1)N2	i	15	i	i	i	i
c1ccc(Nc2ncnc3sccc23)cc1	nt	i	nt	nt	nt	nt
O=S(=O)(Nc1nc2ccccc2nc1N1CCN(c2ccccn2)CC1)c1ccc(Cl)cc1	i	nt	i	104	i	i
CCCCC(=O)Nc1nn(C)c2nc3c(C)cccc3cc12	i	i	i	i	i	i
Cc1cc(=O)oc2c(CN(C)Cc3ccccc3)c(O)ccc12	i	i	i	82	i	58
CCOC(=O)c1c(N2C(=O)C=CC2=O)sc(C)c1C	i	i	i	61.7	i	i
COc1ccc2nc(N3CCCCC3)c(C#N)cc2c1	i	31	74	i	i	i
CC(=O)N1CC=C2C(C#N)=C(N)C(C#N)(C#N)C(C)C2C1 (stereo unspecified)	i	i	i	i	i	i
COc1ccc(Cc2n[nH]c(=S)n2C)cc1Br	i	i	i	i	i	i
COc1ccc(-c2ccc(CCC(=O)O)n2NC(=O)c2cccs2)cc1	i	i	i	i	i	i
Cc1cccn2c(=O)c(C(=O)NC3CCCCC3)c(O)nc12	nt	i	nt	nt	nt	nt
COc1ccc(OC)c(C(=O)NC(CC(N)=O)c2ccc(NC(C)C)c([N+](=O)[O-])c2)c1 (stereo unspecified)	nt	i	nt	nt	nt	nt
COc1ccc(/C=C2\N=C(c3ccccc3)N(c3ccc(C(=O)O)cc3)C2=O)cc1OC	i	26	i	i	i	i
SMILES	zVAD death inh	RanGTP-Impb inh	Runt-CBFb FRET	Runt-SMMHC FRET	TNF necrop inh	Hck-Nef inh
CCN1CC=C2C(C#N)=C(N)C(C#N)(C#N)C(CCc3ccccc3)C2C1 (stereo unspecified)	i	nt	108	i	i	i
CCCCN(CC)C(=O)c1cc2cc3ccc(OC)cc3nc2o1	i	59	i	i	i	i
CCOc1ccc(C2C(C#N)=C(N)Oc3cc(O)ccc32)cc1OCC (stereo unspecified)	nt	50.7	nt	nt	nt	nt
Cc1ccccc1Sc1ccc(N)cn1	nt	i	nt	nt	nt	nt
O=C(NC(=S)Nc1ccc2[nH]c(=O)[nH]c2c1)c1ccccc1F	nt	i	nt	nt	nt	nt
Cc1cccc(N(C(=O)c2snc(C(N)=O)c2N)C(C(=O)NCC2CCCO2)c2ccc(N(C)C)cc2)c1C (stereo unspecified)	nt	i	nt	nt	nt	nt
CC1(C)Cc2c(sc3ncn4c(=S)[nH]nc4c23)CO1	i	i	i	60	i	i
Brc1ccc(CSc2nnc(-c3cccnc3)o2)cc1	i	i	i	i	i	51.1
CCOC(=O)c1ccc(Nc2ccc([N+](=O)[O-])cn2)cc1	i	19	i	i	i	i
CCn1nc(NS(=O)(=O)c2ccccc2)c2cc3ccccc3nc21	nt	i	nt	nt	nt	nt
O=C(Nc1ccccc1)c1cnc[nH]1	i	i	88.9	i	i	i
CC(C)Cn1nc(NC(=O)C2CCCO2)c2cc3ccccc3nc21 (stereo unspecified)	i	27	i	i	i	i
CN(C(=O)c1ccc(NC(=O)C2CC=CCC2C(=O)O)cc1)c1ccccc1 (stereo unspecified)	i	25	i	i	i	i
Cn1c(=O)c(/C=C/c2ccc(F)cc2)nc2ccccc21	i	53	i	i	i	i
O=C(CSc1nc2ccccc2s1)c1ccc(O)cc1O	nt	i	nt	nt	nt	nt
O=C1NC(=Nc2ccccc2)SC1Cc1cccc(Cl)c1Cl (stereo unspecified)	i	i	i	i	79	i
CC1=C(C(=O)Nc2cccc(C(=O)NC3CCCC(C)C3C)c2)SCCO1 (stereo unspecified)	nt	i	nt	nt	nt	nt
O=C(NN=C(Cc1ccccc1)Cc1ccccc1)c1ccccc1F	i	?	i	i	i	i
O=c1cc(N2CCN(Cc3ccccc3)CC2)[nH]c(=O)n1-c1cccc(C(F)(F)F)c1	i	40.7	i	i	i	i
Cc1ccc(NC(=O)Nc2cc(Cl)ccc2C2COC(=O)C2=N)cc1 (stereo unspecified)	i	i	i	i	i	i
CCCCCCNC(=O)N[C@H](C(=O)NCCC[C@H]1CN2C(=NC[C@H]2C)N1CCC(c1ccccc1)c1ccccc1)C(C)O (stereo partly specified)	i	nt	i	61.8	i	i
CCCCn1c(NC(=O)c2ccco2)c(S(=O)(=O)c2ccc(C)cc2)c2nc3ccccc3nc21	nt	48.8	i	i	i	i
O=c1c2ccccc2nc(-c2ccccc2)n1Cc1ccco1	i	i	i	i	i	i
COc1ccccc1CNC(=O)Cn1nnc(-c2ccncc2)n1	86	i	i	i	i	i
CCn1cc(/C=C/C(=O)Nc2ccn(Cc3c(F)c(F)cc(F)c3F)n2)cn1	i	i	i	i	78.3	i
SMILES	zVAD death inh	RanGTP-Impb inh	Runt-CBFb FRET	Runt-SMMHC FRET	TNF necrop inh	Hck-Nef inh
CCC(=O)c1ccc(OCC(=O)OCC(=O)Nc2sccc2C(N)=O)cc1	i	i	i	i	i	i
Cc1cccn2c(=O)c3cc(C(=O)NC4CCCCC4)n(C)c3nc12	nt	i	nt	nt	nt	nt
CCOc1cccc(C2C(C#N)=C(N)Oc3cc(C)n(Cc4ccccn4)c(=O)c32)c1OCC (stereo unspecified)	i	i	i	i	i	i
CC1(C)c2ssc(=S)c2-c2ccccc2N1C(=O)c1ccco1	i	i	122.0	i	i	i
O=C(Cc1cc(=O)oc2cc(O)ccc12)NC(Cc1ccc(Cl)cc1)C(=O)O (stereo unspecified)	nt	50	nt	nt	nt	nt
Cc1ccc2nc3ccc(N4CCN(C)CC4)nn3c(=O)c2c1	i	i	i	i	i	i
Cc1ccc(/C(O)=C2/C(=O)C(=O)N(CCN3CCOCC3)C2c2ccccn2)cc1 (stereo unspecified)	i	22	i	i	i	i
CCOC(=O)C1(Cc2ccccc2C)CCCN(C(=O)CCc2cccnc2)C1 (stereo unspecified)	i	i	i	i	i	i
CC(=O)c1ccc(NC(=S)N2CCCC2)cc1	nt	i	nt	nt	nt	nt
COc1ccccc1-c1c(C#N)c(N)nc2c1CCc1ccccc1-2	i	20	i	i	i	i

Screening data deposited in PubChem by several laboratories.
